These results are taken from ChEMBL document CHEMBL1926530, “Novel pyrazolo[1,5-a]pyridines as p110α-selective PI3 kinase inhibitors: Exploring the benzenesulfonohydrazide SAR” (Bioorg Med Chem, 2012).

pIC50: −log10 of the molar value. ≈ marks a conversion by molar mass, not a printed value.

Series [1] is described as follows: Aqueous solubility of the compound. In kind it is physicochemical. Particulars: water. An outline of the steps:
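Solid mixed with water to make 2 mM, sonicated 15 min, centrifuged 13000 rpm for 6 min. Clear supernatant diluted 2-fold with water, recentrifuged and injected on HPLC. Peak area compared with a DMSO standard solution of the compound, correcting for dilution and injection volume.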

Series [2] deals with Dual specificity mitogen-activated protein kinase kinase 1 (Homo sapiens) (UniProt Q02750). The experiment in a line: Inhibition of MKK1 assessed as residual activity at 10 uM.
Series [3] in a line: Cytotoxicity against human NZB5 cells assessed as inhibition of [3H]thymidine incorporation measured after 5 days. The format is functional, cell-based. In outline:
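Early-passage lines grown in α-MEM with insulin, transferrin, selenite and 5% FBS. Wells seeded with 1000 cells; inhibitor in dilution steps up to a maximum of 20. Five days under 5% O₂/5% CO₂/90% N₂, ³H-thymidine added for the last 6 h. Duplicates per dose; fit y = y₀ + ae^−bx; IC50 = 50% reduction in incorporation.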

Series [4] is described as follows: Terminal half life in CD1 mouse at 10 mg/kg, ip. The format is ADME, organism-based. Details: dose 10 mg/kg, route intraperitoneal. As to conditions: in vivo, read-out: beta t1/2 (converted). In outline: (§1)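 Age-matched specific pathogen-free male CD-1 mice; single 10 mg/kg i.p. dose in 5% DMSO, 45% PEG-400, 20% 2-hydroxypropyl-β-cyclodextrin, 30% water. Blood sampled at multiple times post-dose; plasma taken after centrifugation (10 min, 6000 rpm, 20 °C). Plasma analysed by LC-MS/MS; parameters from non-compartmental analysis.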

The nature of series [5]: Inhibition of PKA assessed as residual activity at 10 uM.
The test system of series [6] is Mus musculus. The experiment in a line: Toxicity in NIH3 mouse xenografted with human SKOV3 cells assessed as body weight loss at 30 mg/kg, ip QD administered for 14 days. Details: dose 30 mg/kg, route intraperitoneal. As to conditions: in vivo, 336 h. In kind it is organism-based, SK-OV-3. An outline of the steps:
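Female NIH III nude mice (age-matched, SPF) inoculated s.c. with 5 × 10⁶ SK-OV-3 cells in PBS. Dosing from ~150 mm³ tumours, 30 mg/kg i.p. q.d. for 14 days in 7.5% DMSO/42.5% PEG-400/20% 2-hydroxypropyl-β-cyclodextrin/30% water; vehicle controls. Volume (L × w²) × π/6 three times weekly; bodyweight daily; culled above 20% weight loss; 1-way ANOVA, Holm–Sidak.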
(In general: A xenograft is tissue or cells of one species grown in another, often human tumour cells in immunodeficient mice.)

Series [7] has as its target High affinity nerve growth factor receptor (Homo sapiens) (UniProt P04629). Kind of series: Inhibition of TrkA assessed as residual activity at 10 uM.
In series [8] the target is Mitogen-activated protein kinase 14 (Homo sapiens) (UniProt Q16539). Kind of series: Inhibition of p38alpha assessed as residual activity at 10 uM.
Series [9] has as its target High affinity nerve growth factor receptor (Homo sapiens) (UniProt P04629). The experiment in a line: Inhibition of TrkA assessed as residual activity at 1 uM.
The target of series [10] is Phosphatidylinositol 4,5-bisphosphate 3-kinase catalytic subunit beta isoform (Homo sapiens, UniProt P42338). The experiment in a line: Inhibition of recombinant PI3K p110beta using L-alpha-phosphatidylinositol as substrate and [gamma33P]ATP after 60 mins by thin layer chromatographic technique. An outline of the steps: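 In-house recombinant enzyme (0.1 µg) with L-α-phosphatidylinositol in 40 mM Tris-HCl pH 7.4, 200 mM NaCl, 1 mM EDTA; DMSO 1% final. Started with 5 mM MgCl₂, 100 µM ATP plus [γ-³³P]ATP; 1 h at room temperature, stopped with 1 M HCl. Lipids extracted, separated by TLC, phosphorimaged. Nine inhibitor concentrations; two experiments, IC50 averaged.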

The test system of series [11] is Mus musculus. The experiment in a line: Toxicity in Rag1 knockout mouse xenografted with human HCT116 cells assessed as body weight loss at 40 mg/kg, ip QD measured on day 7 relative to untreated control. In kind it is organism-based, HCT-116. On the set-up: dose 40 mg/kg, route intraperitoneal. Particulars: in vivo. An outline of the steps:
(§2)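 Male Rag1−/− mice (age-matched, SPF) inoculated s.c. with 5 × 10⁶ HCT-116 cells in PBS. Dosing started at ~150 mm³ tumours: q.d. i.p. in 7.5% DMSO, 42.5% PEG-400, 20% 2-hydroxypropyl-β-cyclodextrin, 30% water; controls received vehicle. Volume = (L × w²) × π/6, measured three times weekly; bodyweight daily. Treatment stopped if mean weight loss >15%; 1-way ANOVA with Holm–Sidak.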

Series [12] deals with Serine/threonine-protein kinase mTOR (Homo sapiens, UniProt P42345). Kind of series: Inhibition of mTOR.
Series [13] can be described thus: Inhibition of PKA assessed as residual activity at 1 uM.
Series [14] can be described thus: Tmax in CD1 mouse at 10 mg/kg, ip. The format is ADME, organism-based. On the set-up: dose 10 mg/kg, route intraperitoneal. As to conditions: in vivo. In outline: as §1
A short description of series [15]: Cmax in CD1 mouse at 10 mg/kg, ip. In kind it is ADME, organism-based. On the set-up: dose 10 mg/kg, route intraperitoneal. As to conditions: in vivo. An outline of the steps:
as §1

In series [16] the target is Insulin receptor (Homo sapiens) (UniProt P06213). Kind of series: Inhibition of IR assessed as residual activity at 10 uM.
Series [17] has as its target Dual specificity mitogen-activated protein kinase kinase 1 (Homo sapiens) (UniProt Q02750). Kind of series: Inhibition of MKK1 assessed as residual activity at 1 uM.
A further series concerns HCT-116. Kind of series: Antitumor activity against human HCT116 cells xenografted in Rag1knockout mouse assessed as tumor growth delay at 40 mg/kg, ip QD measured on day 7 relative to untreated control. In kind it is functional. Particulars: route intraperitoneal. An outline of the steps:
as §2

Series [18] deals with Insulin receptor (Homo sapiens) (UniProt P06213). The experiment in a line: Inhibition of IR assessed as residual activity at 1 uM.

Insulin receptor (Homo sapiens), sequence (P06213 28-758 limits assumed): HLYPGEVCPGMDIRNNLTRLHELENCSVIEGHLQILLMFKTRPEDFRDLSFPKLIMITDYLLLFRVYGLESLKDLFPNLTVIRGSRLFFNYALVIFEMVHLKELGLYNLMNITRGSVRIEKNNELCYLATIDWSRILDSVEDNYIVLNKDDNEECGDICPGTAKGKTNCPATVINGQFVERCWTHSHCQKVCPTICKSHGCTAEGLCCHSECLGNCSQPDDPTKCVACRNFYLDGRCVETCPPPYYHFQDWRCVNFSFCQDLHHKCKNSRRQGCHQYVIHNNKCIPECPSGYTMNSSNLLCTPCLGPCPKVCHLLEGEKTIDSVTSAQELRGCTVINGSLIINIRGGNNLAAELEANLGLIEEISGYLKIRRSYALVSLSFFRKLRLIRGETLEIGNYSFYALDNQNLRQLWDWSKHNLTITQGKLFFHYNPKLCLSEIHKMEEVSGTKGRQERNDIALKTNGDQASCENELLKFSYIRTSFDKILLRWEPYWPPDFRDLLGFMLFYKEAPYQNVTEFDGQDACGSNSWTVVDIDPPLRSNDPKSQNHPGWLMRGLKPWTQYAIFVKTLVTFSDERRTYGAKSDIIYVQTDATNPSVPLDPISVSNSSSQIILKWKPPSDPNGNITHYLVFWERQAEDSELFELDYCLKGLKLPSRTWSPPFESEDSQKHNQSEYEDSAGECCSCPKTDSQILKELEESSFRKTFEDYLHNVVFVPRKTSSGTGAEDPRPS
Insulin receptor (Homo sapiens), sequence (P06213 763-1382 limits assumed): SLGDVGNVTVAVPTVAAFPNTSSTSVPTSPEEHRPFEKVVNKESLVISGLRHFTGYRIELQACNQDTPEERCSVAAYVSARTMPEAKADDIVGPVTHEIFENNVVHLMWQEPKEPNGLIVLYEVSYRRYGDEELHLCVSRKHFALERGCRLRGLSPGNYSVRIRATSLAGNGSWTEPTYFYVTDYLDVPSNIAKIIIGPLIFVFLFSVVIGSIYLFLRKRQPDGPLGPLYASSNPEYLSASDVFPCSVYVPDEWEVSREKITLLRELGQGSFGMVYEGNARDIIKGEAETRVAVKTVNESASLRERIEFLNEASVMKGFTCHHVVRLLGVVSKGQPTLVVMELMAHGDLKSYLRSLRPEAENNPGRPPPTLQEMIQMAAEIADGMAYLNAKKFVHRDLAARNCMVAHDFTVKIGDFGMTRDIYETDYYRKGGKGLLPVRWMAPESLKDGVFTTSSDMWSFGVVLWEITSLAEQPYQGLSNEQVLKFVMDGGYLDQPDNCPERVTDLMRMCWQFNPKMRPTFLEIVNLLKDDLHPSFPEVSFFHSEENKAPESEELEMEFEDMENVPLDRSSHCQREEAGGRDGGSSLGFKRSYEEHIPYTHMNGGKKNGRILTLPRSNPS
High affinity nerve growth factor receptor (Homo sapiens), sequence (P04629 33-796 limits assumed): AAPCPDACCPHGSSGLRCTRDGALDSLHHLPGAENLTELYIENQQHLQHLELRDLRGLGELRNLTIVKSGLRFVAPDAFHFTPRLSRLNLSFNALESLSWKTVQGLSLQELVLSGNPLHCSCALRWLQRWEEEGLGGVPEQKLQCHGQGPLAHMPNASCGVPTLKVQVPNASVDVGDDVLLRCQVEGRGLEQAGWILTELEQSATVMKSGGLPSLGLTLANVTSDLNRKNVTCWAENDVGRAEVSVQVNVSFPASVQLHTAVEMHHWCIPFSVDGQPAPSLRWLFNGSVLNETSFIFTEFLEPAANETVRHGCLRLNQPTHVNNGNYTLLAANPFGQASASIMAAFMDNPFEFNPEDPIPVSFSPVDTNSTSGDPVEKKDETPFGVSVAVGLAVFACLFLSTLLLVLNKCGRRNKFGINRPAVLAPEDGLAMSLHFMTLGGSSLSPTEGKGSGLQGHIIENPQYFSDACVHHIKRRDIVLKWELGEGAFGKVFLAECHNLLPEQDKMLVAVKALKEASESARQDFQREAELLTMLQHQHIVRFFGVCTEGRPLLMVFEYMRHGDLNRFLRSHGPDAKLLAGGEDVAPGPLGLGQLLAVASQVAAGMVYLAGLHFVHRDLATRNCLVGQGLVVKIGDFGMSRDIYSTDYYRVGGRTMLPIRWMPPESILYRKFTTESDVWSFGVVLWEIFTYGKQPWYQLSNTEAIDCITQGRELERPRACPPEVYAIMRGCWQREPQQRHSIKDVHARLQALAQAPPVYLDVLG
Dual specificity mitogen-activated protein kinase kinase 1 (Homo sapiens), sequence (Q02750 whole entry): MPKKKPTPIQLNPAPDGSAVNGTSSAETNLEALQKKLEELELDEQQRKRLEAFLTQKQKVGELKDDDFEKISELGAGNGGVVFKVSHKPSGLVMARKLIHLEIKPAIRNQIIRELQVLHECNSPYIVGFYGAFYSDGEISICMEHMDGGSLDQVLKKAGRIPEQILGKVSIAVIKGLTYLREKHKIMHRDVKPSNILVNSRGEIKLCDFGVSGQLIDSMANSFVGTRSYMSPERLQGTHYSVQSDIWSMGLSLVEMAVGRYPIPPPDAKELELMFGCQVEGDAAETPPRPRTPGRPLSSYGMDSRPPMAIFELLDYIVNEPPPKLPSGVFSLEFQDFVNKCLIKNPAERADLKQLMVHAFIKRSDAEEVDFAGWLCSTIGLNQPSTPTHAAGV
Mitogen-activated protein kinase 14 (Homo sapiens), sequence (Q16539 whole entry): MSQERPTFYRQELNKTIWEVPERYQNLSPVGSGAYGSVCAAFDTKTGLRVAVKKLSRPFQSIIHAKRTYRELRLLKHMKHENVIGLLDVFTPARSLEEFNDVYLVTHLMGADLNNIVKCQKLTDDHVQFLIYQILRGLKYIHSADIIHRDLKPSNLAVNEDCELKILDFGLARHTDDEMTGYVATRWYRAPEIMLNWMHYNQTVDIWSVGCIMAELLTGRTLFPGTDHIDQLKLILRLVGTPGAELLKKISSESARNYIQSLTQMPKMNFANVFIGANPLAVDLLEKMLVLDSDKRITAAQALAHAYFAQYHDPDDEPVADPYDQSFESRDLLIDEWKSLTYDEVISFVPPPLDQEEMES
Phosphatidylinositol 4,5-bisphosphate 3-kinase catalytic subunit beta isoform, sequence (P42338 whole entry, canonical isoform): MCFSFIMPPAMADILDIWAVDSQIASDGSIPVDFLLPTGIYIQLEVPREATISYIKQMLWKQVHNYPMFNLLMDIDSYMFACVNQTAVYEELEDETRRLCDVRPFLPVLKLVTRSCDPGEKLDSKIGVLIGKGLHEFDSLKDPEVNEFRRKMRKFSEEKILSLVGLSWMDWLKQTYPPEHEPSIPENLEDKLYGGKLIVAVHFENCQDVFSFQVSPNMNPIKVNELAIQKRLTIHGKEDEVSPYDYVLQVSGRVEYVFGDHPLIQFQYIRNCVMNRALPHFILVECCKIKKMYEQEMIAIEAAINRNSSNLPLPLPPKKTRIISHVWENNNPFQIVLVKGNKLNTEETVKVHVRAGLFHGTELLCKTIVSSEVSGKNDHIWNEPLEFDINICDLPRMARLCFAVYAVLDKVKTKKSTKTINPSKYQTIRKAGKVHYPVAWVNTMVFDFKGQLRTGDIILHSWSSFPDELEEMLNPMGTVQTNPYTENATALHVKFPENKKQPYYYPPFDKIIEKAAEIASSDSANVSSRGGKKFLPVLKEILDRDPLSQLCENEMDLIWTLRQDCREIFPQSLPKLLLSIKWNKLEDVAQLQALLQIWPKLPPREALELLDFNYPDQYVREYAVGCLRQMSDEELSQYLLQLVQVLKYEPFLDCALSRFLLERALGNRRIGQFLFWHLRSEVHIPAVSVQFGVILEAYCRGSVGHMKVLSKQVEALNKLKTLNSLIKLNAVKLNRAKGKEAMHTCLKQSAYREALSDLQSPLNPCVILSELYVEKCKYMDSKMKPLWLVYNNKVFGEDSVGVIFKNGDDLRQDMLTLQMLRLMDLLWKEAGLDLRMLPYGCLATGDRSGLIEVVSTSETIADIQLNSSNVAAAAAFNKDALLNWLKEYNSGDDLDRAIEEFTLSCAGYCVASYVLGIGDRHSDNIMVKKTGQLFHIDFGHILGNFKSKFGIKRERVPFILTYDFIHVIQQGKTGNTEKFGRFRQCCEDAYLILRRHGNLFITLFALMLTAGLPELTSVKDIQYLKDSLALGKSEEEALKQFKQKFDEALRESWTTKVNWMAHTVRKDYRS

In [1], `Cc1ccc([N+](=O)[O-])cc1S(=O)(=O)N(CCO)/N=C/c1cnn2ccc(C#N)cc12` yielded a solubility of 1.2 µg/mL (≈ 2.8 µM). Besides, the Activity worked out at 5% in [2]; 8% in [5]; 20% in the series with Mus musculus [6]; 15% in series [7]; 13% in series [8]; 73% in series [9]. For the same molecule, the Activity with Mus musculus [11] is > 15%; in [13], 59%; in [16], 14%; in series [17] it was 65%; with HCT-116, 43.8%; in series [18], 76%. Moreover, the results for the pIC50 in [3], in series [10] and in series [12] were 7.22, 7.29 and 6.63, respectively. Also, in series [4], the half-life was 67.8 min. In addition, in series [14], the Tmax was 5 min. Moreover, the Cmax in series [15] came out at 7.58 µM.

By solubility is commonly meant how much of the substance goes into solution per volume. Usually pIC50 stands for −log10 of the IC50, conventionally taken in molar units. By Tmax is commonly meant the time from dosing to the highest level. The term Cmax denotes the highest concentration seen after dosing.
